According to ChEMBL document CHEMBL1144198, “Nucleosides and oligonucleotides containing 1,2,3-triazole residues with nucleobase tethers: synthesis via the azide-alkyne 'click' reaction” (Bioorg Med Chem, 2008):

Legend:
Hepatitis C virus = assay: Antiviral activity against HCV assessed at 15 uM by ELISA; type: functional, Hepacivirus hominis
Procedure, shortened: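 HCV replicon replication in GS4.1 cells, read by ELISA-based replicon assay at a single test concentration of 15 µM of drug; reported as % inhibition.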

[1] = Cytotoxicity against human GS4.1 cells at 15 uM; type: cell-based
Procedure, shortened: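 Cellular toxicity of drug at a single test concentration of 15 µM in GS4.1 (HCV replicon) cells; reported as % toxicity.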

Yellow fever virus = assay: Antiviral activity against YFV infected in BHK21 cells assessed as inhibition of virus-induced cytopathic effect at 15 uM; type: functional; conditions: BHK-21
[2] = Cytotoxicity against YFV infected BHK21 cells at 15 uM; type: cell-based, Mesocricetus auratus; conditions: hamster, bhk-21, 15 µM
dengue virus type 2 = assay: Antiviral activity against DENV infected in BHK21 cells assessed as inhibition of virus-induced cytopathic effect at 15 uM; type: functional; conditions: BHK-21
Procedure, shortened: (§1)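 Single test concentration 15 µM of drug in acutely infected BHK cells; inhibition of virus-induced cytopathogenicity read by CPE assay, reported as % inhibition.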

[3] = Cytotoxicity against DENV infected BHK21 cells at 15 uM; type: cell-based, Mesocricetus auratus; conditions: hamster, bhk-21, 15 µM
Procedure, shortened: (§2)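 Cellular toxicity measured at a single test concentration of 15 µM of drug in BHK cells run alongside the flavivirus CPE assays; reported as % toxicity.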

West Nile virus = assay: Antiviral activity against WNV infected in BHK21 cells assessed as inhibition of virus-induced cytopathic effect at 15 uM; type: functional; conditions: BHK-21; procedure, shortened: as §1
[4] = Cytotoxicity against WNV infected BHK21 cells at 15 uM; type: cell-based, Mesocricetus auratus; conditions: hamster, bhk-21, 15 µM; procedure, shortened: as §2

## O=C(Nc1ncnc2c1ncn2Cc1cn([C@H]2C[C@H](O)[C@@H](CO)O2)nn1)c1ccccc1
Hepatitis C virus
  inhibition at 15 µM: 9.02%
[1]
  Activity: -3.55%
Yellow fever virus
  inhibition at 15 µM: 8.76%
[2]
  Activity: -2.91%
Dengue virus type 2
  inhibition at 15 µM: 1.02%
[3]
  Activity: 5.54%
West Nile virus
  inhibition at 15 µM: -1.16%
[4]
  Activity: 5.54%

## C#CCn1ccc(=O)[nH]c1=O
Hepatitis C virus
  inhibition at 15 µM: 12.1%
[1]
  Activity: -8.85%
Yellow fever virus
  inhibition at 15 µM: -11.3%
[2]
  Activity: 0.08%
Dengue virus type 2
  inhibition at 15 µM: -4.6%
[3]
  Activity: 2.76%
West Nile virus
  inhibition at 15 µM: -4.57%
[4]
  Activity: 2.76%

## Cc1ccc(C(=O)OC[C@H]2O[C@@H](n3cc(Cn4ccc(N)nc4=O)nn3)C[C@@H]2OC(=O)c2ccc(C)cc2)cc1
Hepatitis C virus
  inhibition at 15 µM: 15.6%
[1]
  Activity: -8.12%
Dengue virus type 2
  inhibition at 15 µM: -2.26%
[3]
  Activity: 4.08%
West Nile virus
  inhibition at 15 µM: -3.67%
[4]
  Activity: 4.08%

## Cc1ccc(C(=O)OC[C@H]2O[C@@H](n3cc(Cn4ccc5c(Cl)nc(N)nc54)nn3)C[C@@H]2OC(=O)c2ccc(C)cc2)cc1
Hepatitis C virus
  inhibition at 15 µM: 32.1%
[1]
  Activity: 6.49%
Dengue virus type 2
  inhibition at 15 µM: -2.39%
[3]
  Activity: 0.17%
West Nile virus
  inhibition at 15 µM: -1.44%
[4]
  Activity: 0.17%

## Nc1ncnc2c1ncn2Cc1cn([C@H]2C[C@H](O)[C@@H](CO)O2)nn1
Hepatitis C virus
  inhibition at 15 µM: 7.54%
[1]
  Activity: -0.61%
Yellow fever virus
  inhibition at 15 µM: 8.36%
[2]
  Activity: -2.12%
Dengue virus type 2
  inhibition at 15 µM: 1.02%
[3]
  Activity: 7.85%
West Nile virus
  inhibition at 15 µM: -0.43%
[4]
  Activity: 7.85%

## C#CCn1cnc2c(N)ncnc21
Hepatitis C virus
  inhibition at 15 µM: 2.99%
[1]
  Activity: -10.4%
Yellow fever virus
  inhibition at 15 µM: -2.81%
[2]
  Activity: -7.46%
Dengue virus type 2
  inhibition at 15 µM: -3.4%
[3]
  Activity: 3.8%
West Nile virus
  inhibition at 15 µM: -1.77%
[4]
  Activity: 3.8%

## Nc1nc(Cl)c2ccn(Cc3cn([C@H]4C[C@H](O)[C@@H](CO)O4)nn3)c2n1
Hepatitis C virus
  inhibition at 15 µM: 2.93%
[1]
  Activity: -3.3%
Yellow fever virus
  inhibition at 15 µM: 13.3%
[2]
  Activity: 8.55%
Dengue virus type 2
  inhibition at 15 µM: 2.49%
[3]
  Activity: 1.3%
West Nile virus
  inhibition at 15 µM: 5.71%
[4]
  Activity: 1.3%

## O=c1ccn(Cc2cn([C@H]3C[C@H](O)[C@@H](CO)O3)nn2)c(=O)[nH]1
Hepatitis C virus
  inhibition at 15 µM: 0.04%
[1]
  Activity: -5.59%
Yellow fever virus
  inhibition at 15 µM: 4.59%
[2]
  Activity: -4.57%
Dengue virus type 2
  inhibition at 15 µM: 0.75%
[3]
  Activity: 9.5%
West Nile virus
  inhibition at 15 µM: -2.67%
[4]
  Activity: 9.5%

## Cc1ccc(C(=O)OC[C@H]2O[C@@H](n3cc(Cn4ccc(=O)[nH]c4=O)nn3)C[C@@H]2OC(=O)c2ccc(C)cc2)cc1
Hepatitis C virus
  inhibition at 15 µM: 11.3%
[1]
  Activity: -4.12%
Dengue virus type 2
  inhibition at 15 µM: 0.82%
[3]
  Activity: 3.37%
West Nile virus
  inhibition at 15 µM: -2.84%
[4]
  Activity: 3.37%

## Nc1ncnc2c1ccn2Cc1cn([C@H]2C[C@H](O)[C@@H](CO)O2)nn1
Hepatitis C virus
  inhibition at 15 µM: -3.8%
[1]
  Activity: -3.79%
Yellow fever virus
  inhibition at 15 µM: 11%
[2]
  Activity: 4.48%
Dengue virus type 2
  inhibition at 15 µM: 3.43%
[3]
  Activity: 3.14%
West Nile virus
  inhibition at 15 µM: 2.42%
[4]
  Activity: 3.14%

## Cc1ccc(C(=O)OC[C@H]2O[C@@H](n3cc(Cn4ccc5c(Cl)ncnc54)nn3)C[C@@H]2OC(=O)c2ccc(C)cc2)cc1
Hepatitis C virus
  inhibition at 15 µM: 49.2%
[1]
  Activity: 20.77%
Dengue virus type 2
  inhibition at 15 µM: -1.05%
[3]
  Activity: 0.31%
West Nile virus
  inhibition at 15 µM: -2.95%
[4]
  Activity: 0.31%

## C#CCn1ccc2c(Cl)ncnc21
Hepatitis C virus
  inhibition at 15 µM: 69.2%
[1]
  Activity: 1.84%
Yellow fever virus
  inhibition at 15 µM: -0.25%
[2]
  Activity: -19.45%
Dengue virus type 2
  inhibition at 15 µM: -0.85%
[3]
  Activity: -9.83%
West Nile virus
  inhibition at 15 µM: 3.81%
[4]
  Activity: -9.83%

## OC[C@H]1O[C@@H](n2cc(Cn3cnc4c3ncn3ccnc43)nn2)C[C@@H]1O
Hepatitis C virus
  inhibition at 15 µM: 6.07%
[1]
  Activity: -2.24%
Yellow fever virus
  inhibition at 15 µM: 4.39%
[2]
  Activity: -11.67%
Dengue virus type 2
  inhibition at 15 µM: 2.23%
[3]
  Activity: -2.95%
West Nile virus
  inhibition at 15 µM: -2.44%
[4]
  Activity: -2.95%

## Nc1ccn(Cc2cn([C@H]3C[C@H](O)[C@@H](CO)O3)nn2)c(=O)n1
Hepatitis C virus
  inhibition at 15 µM: 10.1%
[1]
  Activity: -5.59%
Yellow fever virus
  inhibition at 15 µM: 7.89%
[2]
  Activity: -4.62%
Dengue virus type 2
  inhibition at 15 µM: 0.95%
[3]
  Activity: 9.41%
West Nile virus
  inhibition at 15 µM: 0.24%
[4]
  Activity: 9.41%
